Laboratory results as given in ChEMBL document CHEMBL1157589, “Antifungal 3,5-disubstituted furanones: From 5-acyloxymethyl to 5-alkylidene derivatives” (Bioorg Med Chem, 2010).
In brackets after ≈: the same amount, converted by molar mass.

Legend:
Candida albicans [1] = assay: Antifungal activity against Candida albicans ATCC 44859 after 48 hrs by microdilution method; format: functional; conditions: ATCC 44859, 48 h
Outline: (§1)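 Yeasts held on Sabouraud dextrose agar. MIC by NCCLS M27-A broth microdilution in RPMI 1640 with L-glutamine, buffered with 0.165 M MOPS to pH 7.0. Compounds in DMSO (≤2% final), twofold dilutions 500–0.48. Final inoculum 5 × 10³ ± 0.2 cfu mL⁻¹. Incubated at 35 °C; absorbance at 540 nm read at 24 and 48 h. MIC is 80% growth inhibition versus control; run twice in duplicate.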

Candida albicans [2] = assay: Antifungal activity against Candida albicans ATCC 90028 after 24 hrs by microdilution method; format: functional; conditions: ATCC 90028, 24 h; outline: as §1
Candida albicans [3] = assay: Antifungal activity against Candida albicans ATCC 90028 after 48 hrs by microdilution method; format: functional; conditions: ATCC 90028, 48 h; outline: as §1
Candida parapsilosis [4] = assay: Antifungal activity against Candida parapsilosis ATCC 22019 after 24 hrs by microdilution method; format: functional; conditions: Lodderomyces parapsilosis, ATCC 22019, 24 h; outline: as §1
Candida parapsilosis [5] = assay: Antifungal activity against Candida parapsilosis ATCC 22019 after 48 hrs by microdilution method; format: functional; conditions: Lodderomyces parapsilosis, ATCC 22019, 48 h; outline: as §1
Pichia kudriavzevii [6] = assay: Antifungal activity against Candida krusei ATCC 6258 after 24 hrs by microdilution method; format: functional; conditions: ATCC 6258, 24 h; outline: as §1
Pichia kudriavzevii [7] = assay: Antifungal activity against Candida krusei ATCC 6258 after 48 hrs by microdilution method; format: functional; conditions: ATCC 6258, 48 h; outline: as §1
Pichia kudriavzevii [8] = assay: Antifungal activity against Candida krusei E28 after 24 hrs by microdilution method; format: functional; conditions: E28, 24 h; outline: as §1
Pichia kudriavzevii [9] = assay: Antifungal activity against Candida krusei E28 after 48 hrs by microdilution method; format: functional; conditions: E28, 48 h; outline: as §1
Candida tropicalis [10] = assay: Antifungal activity against Candida tropicalis 156 after 24 hrs by microdilution method; format: functional; conditions: Candida tropicalis, 156, 24 h; outline: as §1
Candida tropicalis [11] = assay: Antifungal activity against Candida tropicalis 156 after 48 hrs by microdilution method; format: functional; conditions: Candida tropicalis, 156, 48 h; outline: as §1
Nakaseomyces glabratus [12] = assay: Antifungal activity against Candida glabrata 20/I after 24 hrs by microdilution method; format: functional; outline: as §1
Nakaseomyces glabratus [13] = assay: Antifungal activity against Candida glabrata 20/I after 48 hrs by microdilution method; format: functional; outline: as §1
Clavispora lusitaniae [14] = assay: Antifungal activity against Candida lusitaniae 2446/I after 24 hrs by microdilution method; format: functional; outline: as §1
Clavispora lusitaniae [15] = assay: Antifungal activity against Candida lusitaniae 2446/I after 48 hrs by microdilution method; format: functional; outline: as §1
Trichosporon beigelii [16] = assay: Antifungal activity against Trichosporon beigelii 1188 after 24 hrs by microdilution method; format: functional; conditions: Trichosporon beigelii, 1188, 24 h; outline: as §1
Trichosporon beigelii [17] = assay: Antifungal activity against Trichosporon beigelii 1188 after 48 hrs by microdilution method; format: functional; conditions: Trichosporon beigelii, 1188, 48 h; outline: as §1
Aspergillus fumigatus [18] = assay: Antifungal activity against Aspergillus fumigatus 231 after 24 hrs by microdilution method; format: functional; conditions: Aspergillus fumigatus, 231, 24 h
Outline: (§2)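 Filamentous strains held on Sabouraud dextrose agar. NCCLS M27-A broth microdilution in RPMI 1640 with L-glutamine and 0.165 M MOPS, pH 7.0. DMSO diluent ≤2% final; twofold dilutions 500–0.48. Inoculum 5 × 10³ ± 0.2 cfu mL⁻¹ final.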

Aspergillus fumigatus [19] = assay: Antifungal activity against Aspergillus fumigatus 231 after 48 hrs by microdilution method; format: functional; conditions: Aspergillus fumigatus, 231, 48 h; outline: as §2
Lichtheimia corymbifera [20] = assay: Antifungal activity against Absidia corymbifera 272 after 24 hrs by microdilution method; format: functional; conditions: Lichtheimia corymbifera, 272, 24 h; outline: as §2
Lichtheimia corymbifera [21] = assay: Antifungal activity against Absidia corymbifera 272 after 48 hrs by microdilution method; format: functional; conditions: Lichtheimia corymbifera, 272, 48 h; outline: as §2
[22] = tested on: Trichophyton mentagrophytes; assay: Antifungal activity against Trichophyton mentagrophytes 445 after 72 hrs by microdilution method; format: functional; conditions: Trichophyton mentagrophytes, 445, 72 h
Outline: (§3)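 Dermatophyte held on Sabouraud dextrose agar. M27-A microdilution in MOPS-buffered (0.165 M, pH 7.0) RPMI 1640 with L-glutamine. DMSO ≤2% final; twofold dilutions 500–0.48. Inoculum 5 × 10³ ± 0.2 cfu mL⁻¹ final. Incubated at 35 °C; MIC read visually at 72 and 120 h as 80% inhibition of control growth; determined twice in duplicate.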

[23] = tested on: Trichophyton mentagrophytes; assay: Antifungal activity against Trichophyton mentagrophytes 445 after 120 hrs by microdilution method; format: functional; conditions: Trichophyton mentagrophytes, 445, 120 h; outline: as §3
L1210 = assay: Cytostatic activity against mouse L1210 cells after 72 hrs by XTT assay; format: functional, cell-based
Outline: (§4)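 Leukemia cells (L1210 ATCC CCL 219, CCRF-CEM ATCC CCL 119, HL-60 ATCC CCL 240) grown in 24-well plates in RPMI 1640 with fetal calf serum. Growth assessed 72 h after drug addition. Viability measured by XTT spectrophotometric assay; potency given as IC50.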

HL-60 = assay: Cytostatic activity against human HL60 cells after 72 hrs by XTT assay; format: functional, cell-based; conditions: hl-60; outline: as §4
CCRF-CEM = assay: Cytostatic activity against human CCRF-CEM cells after 72 hrs by XTT assay; format: functional, cell-based; outline: as §4
Candida albicans [24] = assay: Antifungal activity against Candida albicans ATCC 44859 after 24 hrs by microdilution method; format: functional; conditions: ATCC 44859, 24 h; outline: as §1
HeLa S3 = assay: Cytostatic activity against human HeLaS3 cells after 48 hrs by XTT assay

| Structure (SMILES) | MIC80 (Candida albicans [1]) [µM] | MIC80 (Candida albicans [2]) [µM] | MIC80 (Candida albicans [3]) [µM] | MIC80 (Candida parapsilosis [4]) [µM] | MIC80 (Candida parapsilosis [5]) [µM] | MIC80 (Pichia kudriavzevii [6]) [µM] | MIC80 (Pichia kudriavzevii [7]) [µM] | MIC80 (Pichia kudriavzevii [8]) [µM] | MIC80 (Pichia kudriavzevii [9]) [µM] | MIC80 (Candida tropicalis [10]) [µM] | MIC80 (Candida tropicalis [11]) [µM] | MIC80 (Nakaseomyces glabratus [12]) [µM] | MIC80 (Nakaseomyces glabratus [13]) [µM] | MIC80 (Clavispora lusitaniae [14]) [µM] | MIC80 (Clavispora lusitaniae [15]) [µM] | MIC80 (Trichosporon beigelii [16]) [µM] | MIC80 (Trichosporon beigelii [17]) [µM] | MIC80 (Aspergillus fumigatus [18]) [µM] | MIC80 (Aspergillus fumigatus [19]) [µM] | MIC80 (Lichtheimia corymbifera [20]) [µM] | other results |
| --- | --- | --- | --- | --- | --- | --- | --- | --- | --- | --- | --- | --- | --- | --- | --- | --- | --- | --- | --- | --- | --- |
| O=C1O/C(=C\CCCO)C=C1c1ccc(Br)cc1 | 125 (≈ 38.6 µg/mL) | > 500 | > 500 | > 500 | > 500 | > 500 | > 500 | > 500 | > 500 | > 500 | > 500 | > 500 | > 500 | > 500 | > 500 | > 500 | > 500 | > 500 | > 500 | 62.5 (≈ 19.3 µg/mL) | MIC80 (Lichtheimia corymbifera [21]): 62.5 µM (≈ 19.3 µg/mL); MIC80 [22]: 62.5 µM (≈ 19.3 µg/mL); MIC80 [23]: 62.5 µM (≈ 19.3 µg/mL); IC50 (L1210; l1210): Not Active; IC50 (HL-60): Not Active; IC50 (CCRF-CEM; ccrf-cem): Not Active; MIC80 (Candida albicans [24]): 62.5 µM (≈ 19.3 µg/mL); IC50 (HeLa S3; hela s3): Not Active |
| COC(=O)/C=C1\C=C(c2ccc(Br)cc2)C(=O)O1 | > 125 | > 125 | > 125 | > 125 | > 125 | > 125 | > 125 | > 125 | > 125 | > 125 | > 125 | > 125 | > 125 | > 125 | > 125 | > 125 | > 125 | > 125 | > 125 | > 125 | MIC80 (Lichtheimia corymbifera [21]): > 125 µM; MIC80 [22]: > 125 µM; MIC80 [23]: > 125 µM; IC50 (L1210; l1210): Not Active; IC50 (HL-60): Not Active; IC50 (CCRF-CEM; ccrf-cem): Not Active; MIC80 (Candida albicans [24]): > 125 µM; IC50 (HeLa S3; hela s3): Not Active |
| O=C1O/C(=C\CO)C=C1c1ccc(Br)cc1 | 7.81 (≈ 2.2 µg/mL) | 7.81 (≈ 2.2 µg/mL) | 15.6 (≈ 4.39 µg/mL) | 31.2 (≈ 8.78 µg/mL) | 62.5 (≈ 17.6 µg/mL) | 15.6 (≈ 4.39 µg/mL) | 31.2 (≈ 8.78 µg/mL) | 31.2 (≈ 8.78 µg/mL) | 62.5 (≈ 17.6 µg/mL) | 15.6 (≈ 4.39 µg/mL) | 31.2 (≈ 8.78 µg/mL) | 15.6 (≈ 4.39 µg/mL) | 62.5 (≈ 17.6 µg/mL) | 7.81 (≈ 2.2 µg/mL) | 15.6 (≈ 4.39 µg/mL) | 31.2 (≈ 8.78 µg/mL) | 62.5 (≈ 17.6 µg/mL) | 7.81 (≈ 2.2 µg/mL) | 15.6 (≈ 4.39 µg/mL) | 15.6 (≈ 4.39 µg/mL) | MIC80 (Lichtheimia corymbifera [21]): 15.6 µM (≈ 4.39 µg/mL); MIC80 [22]: 7.81 µM (≈ 2.2 µg/mL); MIC80 [23]: 7.81 µM (≈ 2.2 µg/mL); IC50 (L1210; Mus musculus, L1210, 72 h, read-out: IC50): 7.71 µM; IC50 (HL-60): Not Active; IC50 (CCRF-CEM; Homo sapiens, CCRF-CEM, 72 h, read-out: IC50): 2.07 µM; MIC80 (Candida albicans [24]): 1.95 µM (≈ 0.548 µg/mL); IC50 (HeLa S3; Homo sapiens, HeLa S3, 48 h, read-out: IC50): 3.06 µM |
